In ChEMBL document CHEMBL1914395, “Design, synthesis, and biological evaluation of callophycin A and analogues as potential chemopreventive and anticancer agents” (Bioorg Med Chem, 2011):

Tests used:
[1] = system: HEK293; assay: Inhibition of TNF-alpha-induced NFkappaB activation in human HEK293 cells at 50 uM after 6 hrs by luciferase assay relative to control; type: cell-based
How it was run: (§1)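 Cells incubated 6 h with TNFα plus test compound, then luciferase activity measured. Results expressed as percent of TNFα-treated control. Screening concentration 50 μM.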

[2] = target: T1, Aromatase (Homo sapiens, UniProt P11511); assay: Inhibition of aromatase at 50 uM after 10 mins preincubation by plate reader relative to control
T1 sequence (P11511 whole entry): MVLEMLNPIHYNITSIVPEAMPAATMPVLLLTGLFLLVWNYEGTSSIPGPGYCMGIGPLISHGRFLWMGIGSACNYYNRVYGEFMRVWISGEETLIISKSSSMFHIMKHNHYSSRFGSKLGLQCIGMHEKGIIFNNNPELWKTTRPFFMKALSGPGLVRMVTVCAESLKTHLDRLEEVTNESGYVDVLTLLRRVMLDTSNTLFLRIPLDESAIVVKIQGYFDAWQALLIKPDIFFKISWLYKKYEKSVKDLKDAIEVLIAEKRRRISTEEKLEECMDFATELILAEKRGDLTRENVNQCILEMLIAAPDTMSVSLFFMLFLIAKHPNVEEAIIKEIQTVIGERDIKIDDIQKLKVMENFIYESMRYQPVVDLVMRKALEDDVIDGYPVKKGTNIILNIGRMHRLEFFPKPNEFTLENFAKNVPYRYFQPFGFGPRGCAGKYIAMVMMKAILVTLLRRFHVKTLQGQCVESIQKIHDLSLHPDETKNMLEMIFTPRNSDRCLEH
How it was run: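 CYP19 enzyme. Compound pre-incubated 10 min with an NADPH-regenerating system (NADP+, glucose 6-phosphate, G6PDH, MgCl2, albumin) in 50 mM potassium phosphate pH 7.4. Enzyme and 0.4 μM dibenzylfluorescein substrate then added, 30 min at 37 °C. Quenched with 2 N NaOH and incubated a further 2 h at 37 °C. Fluorescence read at ex 485/em 530 nm. Compound tested at 50 μM.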

[3] = target: T2, Nitric oxide synthase, inducible (Mus musculus, UniProt P29477); assay: Inhibition of iNOS-mediated nitric oxide production in LPS-stimulated mouse RAW 264.7 cells pretreated 15 mins before LPS challenge measured after 20 hrs relative to control; type: cell-based
T2 sequence (P29477 whole entry): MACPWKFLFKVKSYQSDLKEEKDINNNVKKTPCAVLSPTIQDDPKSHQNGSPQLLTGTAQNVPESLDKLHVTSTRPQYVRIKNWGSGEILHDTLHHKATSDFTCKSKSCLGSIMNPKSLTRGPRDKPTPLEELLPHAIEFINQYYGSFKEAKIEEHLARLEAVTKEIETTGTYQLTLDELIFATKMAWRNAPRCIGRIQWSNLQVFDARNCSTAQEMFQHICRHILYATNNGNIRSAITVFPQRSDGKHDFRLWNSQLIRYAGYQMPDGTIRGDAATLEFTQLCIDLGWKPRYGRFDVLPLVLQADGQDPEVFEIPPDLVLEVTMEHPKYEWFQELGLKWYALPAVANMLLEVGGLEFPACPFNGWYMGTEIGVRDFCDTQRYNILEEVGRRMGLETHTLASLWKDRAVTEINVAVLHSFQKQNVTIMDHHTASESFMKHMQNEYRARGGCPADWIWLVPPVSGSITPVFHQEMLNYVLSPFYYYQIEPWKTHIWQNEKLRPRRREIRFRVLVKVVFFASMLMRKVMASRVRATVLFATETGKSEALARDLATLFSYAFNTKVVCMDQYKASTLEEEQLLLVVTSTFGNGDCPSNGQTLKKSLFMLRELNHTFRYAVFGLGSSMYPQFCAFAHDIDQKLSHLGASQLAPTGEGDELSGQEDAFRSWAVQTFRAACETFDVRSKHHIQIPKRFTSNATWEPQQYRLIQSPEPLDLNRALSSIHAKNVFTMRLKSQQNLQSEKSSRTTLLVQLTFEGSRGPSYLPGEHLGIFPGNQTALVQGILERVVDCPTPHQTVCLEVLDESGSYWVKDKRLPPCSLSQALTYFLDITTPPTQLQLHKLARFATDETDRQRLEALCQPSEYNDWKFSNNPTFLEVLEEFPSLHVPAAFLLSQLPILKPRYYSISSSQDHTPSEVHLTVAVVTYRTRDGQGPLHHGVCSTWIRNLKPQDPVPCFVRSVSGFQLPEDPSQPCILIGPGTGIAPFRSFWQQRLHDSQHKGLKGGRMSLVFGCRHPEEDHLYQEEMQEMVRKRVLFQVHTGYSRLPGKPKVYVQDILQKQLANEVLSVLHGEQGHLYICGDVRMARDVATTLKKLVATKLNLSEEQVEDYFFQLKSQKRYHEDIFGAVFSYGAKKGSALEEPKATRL
How it was run: (§2)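 RAW 264.7 cells cultured 24 h at 37°C, then given serially diluted compounds for 15 min before LPS (1 μg/mL) for 20 h. Nitrite in the medium measured with Griess reagent at 540 nm against a sodium nitrite standard curve. Cytotoxicity checked by SRB under the same conditions.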

[4] = target: NAD(P)H dehydrogenase [quinone] 1 (Mus musculus) (UniProt Q64669); assay: Induction of quinone reductase 1 in mouse Hepa 1c1c7 cells assessed as concentration of compound required to double enzyme activity by MTT assay; type: cell-based
Sequence of NAD(P)H dehydrogenase [quinone] 1 (Mus musculus) (Q64669 whole entry): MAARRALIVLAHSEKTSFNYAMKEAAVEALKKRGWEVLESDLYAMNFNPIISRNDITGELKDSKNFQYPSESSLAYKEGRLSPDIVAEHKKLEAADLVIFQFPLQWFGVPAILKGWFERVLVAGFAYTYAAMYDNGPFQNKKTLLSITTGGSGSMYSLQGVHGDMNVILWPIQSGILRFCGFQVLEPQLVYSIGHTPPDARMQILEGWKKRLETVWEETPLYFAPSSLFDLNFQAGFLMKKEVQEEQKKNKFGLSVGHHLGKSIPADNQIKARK
How it was run: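 Dose-response in Hepa 1c1c7 cells, run for substances with induction ratio >2 at 50 μM. QR1 activity measured as menadiol-mediated, NADPH-dependent MTT reduction to formazan, normalised to crystal violet protein content. CD is the concentration that doubles specific activity relative to DMSO control.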

[5] = target: T3, Nitric oxide synthase, inducible (Mus musculus) (UniProt P29477); assay: Inhibition of iNOS-mediated nitric oxide production in LPS-stimulated mouse RAW 264.7 cells at 50 uM pretreated 15 mins before LPS challenge measured after 20 hrs relative to control; type: cell-based; how it was run: as §2
T3 sequence (whole entry): T2 sequence (P29477 whole entry)

[6] = target: NAD(P)H dehydrogenase [quinone] 1 (Mus musculus) (UniProt Q64669); assay: Induction of quinone reductase 1 activity in mouse Hepa-1c1c7 cells assessed as cell survival at 50 uM by MTT assay relative to control; type: cell-based
[7] = system: HEK293; assay: Inhibition of TNF-alpha-induced NFkappaB activation in human HEK293 cells assessed as cell survival at 50 uM after 6 hrs by luciferase assay relative to control; type: cell-based
[8] = system: MCF7; assay: Antiproliferative activity against human MCF7 cells assessed as survival at 50 uM after 72 hrs by SRB assay relative to control; type: functional; conditions: MCF7, 72 h, read-out: Survival
How it was run: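 MCF7 cells (1 × 10^4 per well) were plated onto compound and kept at 37°C, 5% CO2 for 72 h. Cells were fixed in 10% TCA for 30 min and stained with 0.4% SRB in 1% acetic acid for 30 min. Bound dye was dissolved in 10 mM Tris (pH 10.0) and read at 515 nm. Survival is given as % of DMSO-treated controls, screened at 50 μM.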

[9] = target: NAD(P)H dehydrogenase [quinone] 1 (Mus musculus) (UniProt Q64669); assay: Induction of quinone reductase 1 activity in mouse Hepa-1c1c7 cells at 50 uM by MTT assay relative to untreated control; type: cell-based
How it was run: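 Hepa 1c1c7 murine hepatoma cells treated with compound at 50 μM. QR1 measured by NADPH-dependent, menadiol-mediated reduction of MTT to formazan. Protein measured by crystal violet staining of identical plates. Specific activity is nmol formazan per mg protein per min. Induction ratio is treated versus DMSO-treated control.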

[10] = target: T3, Nitric oxide synthase, inducible (Mus musculus); assay: Inhibition of iNOS-mediated nitric oxide production in LPS-stimulated mouse RAW 264.7 cells assessed as cell survival at 50 uM pretreated 15 mins before LPS challenge measured after 20 hrs relative to control; type: cell-based
How it was run: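 RAW 264.7 cells were incubated at 37°C, 5% CO2 for 24 h. They were then exposed to compound for 15 min before LPS (1 μg/mL) was added for 20 h. Cytotoxicity was measured by SRB staining under the same conditions. Survival is expressed as % relative to vehicle-treated controls at 50 μM.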

[11] = Inhibition of TNF-alpha-induced NFkappaB activation in human HEK293 cells after 6 hrs by luciferase assay; type: cell-based; conditions: HEK293, 6 h; how it was run: as §1

Structure (SMILES) | inhibition [1] | inhibition at 50 µM [2] | IC50 [3] | CD [4] | inhibition [5] | Survival [6] | Survival [7] | viability at 50 µM [8] | Ratio [9] | Survival [10] | IC50 [11]
C=CCOC(=O)N1Cc2[nH]c3ccccc3c2C[C@@H]1C(=O)OC | 50.7% | 35.1% | 27.7 µM | 15.9 µM | 57.1% | 77.3% | 97.6% | 69.5% | 2.8 | 91.6% | –
COC(=O)[C@H]1Cc2c([nH]c3ccccc23)CN1Cc1ccc(O)cc1 | 33.5% | 38.7% | 37.5 µM | – | 63.7% | 98.6% | 122% | 100% | 1.8 | 87.3% | –
C=CCOC(=O)N1Cc2[nH]c3ccccc3c2C[C@H]1C(=O)O | 35.6% | 38.4% | – | 26.5 µM | -6.3% | 82.9% | 109% | – | 2.4 | 135% | –
O=C(O)[C@@H]1Cc2c([nH]c3ccccc23)CN1S(=O)(=O)c1ccc(Br)cc1 | 55.4% | 23.2% | 49.7 µM | – | 50% | 97.8% | 247% | 77% | 1.3 | 80.6% | –
COC(=O)[C@H]1Cc2c([nH]c3ccccc23)CN1Cc1ccc(OCc2ccccc2)cc1 | 40.5% | 27.3% | 29.4 µM | – | 75.9% | 85.4% | 91% | 96.7% | 1.4 | 86.8% | –
COC(=O)[C@@H]1Cc2c([nH]c3ccccc23)CN1Cc1ccc(OCc2ccccc2)cc1 | 24.7% | 28% | 39.2 µM | – | 58% | 72.8% | 99.7% | – | 1.8 | 93.9% | –
O=C(O)[C@@H]1Cc2c([nH]c3ccccc23)CN1CC1CC1 | 33.7% | 30.2% | – | 27.6 µM | -7% | 90.7% | 234% | 108% | 2.4 | 135% | –
C#CCN1Cc2[nH]c3ccccc3c2C[C@@H]1C(=O)OC | 43.6% | 31.7% | – | 50 µM | 41.1% | 77.2% | 227% | – | 2 | 114% | –
Cc1ccc(S(=O)(=O)N[C@@H](Cc2ccccc2)C(=O)CCl)cc1 [TPCK] | – | – | – | – | – | – | – | – | – | – | 4.9 µM
COC(=O)[C@H]1Cc2c([nH]c3ccccc23)CN1 | 58.4% | 14.3% | – | – | 7.2% | 115% | 60.3% | – | 1.1 | 116% | 22.1 µM
C#CCN1Cc2[nH]c3ccccc3c2C[C@H]1C(=O)O | 50.2% | 30.5% | – | 18.7 µM | 7% | 91.9% | 228% | 112% | 2.2 | 126% | –
COC(=O)[C@@H]1Cc2c([nH]c3ccccc23)CN1S(=O)(=O)c1ccc(Br)cc1 | 32.8% | 36.7% | 23.1 µM | – | 70.6% | 36.4% | 186% | -2.1% | 0.2 | 89.2% | –
O=C(O)[C@H]1Cc2c([nH]c3ccccc23)CN1S(=O)(=O)c1ccc(Br)cc1 | 50.9% | 32.3% | 46.1 µM | – | 56.2% | 88.3% | 252% | 91.2% | 1.3 | 103% | –
